Where “and” joins values, the source holds several entries; their conditions need not be identical. Identical values can stand only once. Entries after “also recorded” stand apart in the source; their conditions may differ.
Tests used:
[1] = target: 20S proteasome chymotrypsin-like (CT-L, β5) activity (Homo sapiens, UniProt P28074); type: in vivo, CB-17 SCID mice bearing human MM.1S tumors; conditions: MM1.S, iv, read-out: CT-L proteasome activity inhibition in tumors, tumor, 24h after a single treatment, 0.15 mg/kg i.v.
[2] = system: 20S proteasome CT-L, C-L, and T-L activities; experiment: Ex vivo 20S proteasome activities; type: in vivo, CB-17 SCID mice bearing human MM.1S tumors; conditions: for inhibition of all three proteasome activities in tumor: approximately
Method in brief: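 Male CB-17 SCID mice (4-6 wk) carrying s.c. flank MM.1S xenografts (5.0 × 10^6 cells) were dosed i.v. at ∼200-300 mm3 with 0.15 mg/kg once (D1) or three times (D1, D4, D8), or with vehicle (2% DMSO in 5% Solutol). Euthanasia at 10 min, 1, 4, 24h. Homogenates used 20 μg protein in HEPES/EDTA pH 8.0 buffer with 60 μM fluorogenic substrate (Bz-VGR-AMC for T-L) and 0.05% SDS for CT-L/C-L. Reported as % inhibition vs vehicle; mean ± SD, n = 3.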

[3] = Tolerability in efficacy study; type: in vivo, CB-17 SCID mice; conditions: 0.15 mg/kg i.v. twice a week for three weeks
[4] = system: MM.1S tumors; experiment: Human plasmacytoma xenograft efficacy study; type: in vivo, CB-17 SCID mice; conditions: 0.15 mg/kg i.v. twice a week for three weeks
Method in brief: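 Male CB-17 SCID mice (4-6 wk) were given 5.0 × 106 MM.1S cells s.c. in the flank in serum-free RPMI. They then received 0.15 mg/kg i.v. or vehicle (2% DMSO/98% of 5% Solutol) twice weekly for three weeks (D1, D4, D8, D11, D15, D18); n=5 per group. Tumors were measured with calipers every third day, and volume was calculated as V = 0.5 a × b2. Mean ± SD; Student's t test, P < 0.05.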

[5] = system: Factor VIII-positive cells in xenografted MM.1S tumors; experiment: IHC Factor VIII staining; type: in vivo, CB-17 SCID mice; conditions: vs vehicle alone, tumors harvested Day 21
Method in brief: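 Xenograft-bearing mice received vehicle or 0.15 mg/kg i.v. twice weekly for three weeks. MM.1S tumors were harvested 3h after the last dose (Day 21), and paraffin-embedded sections were immunostained for Factor VIII as an angiogenesis marker. The images shown are representative of two mice per treatment.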

[6] = system: CT-L proteasome activity; conditions: MTD doses (0.7 mg/m^2), other clinical trials; cited from earlier work
[7] = system: caspase-3 activation / PARP cleavage in xenografted MM.1S tumors; experiment: In situ detection of apoptosis and immunoblot; type: in vivo, CB-17 SCID mice
Method in brief: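 Xenograft-bearing mice were treated i.v. with 0.15 mg/kg or vehicle twice weekly for three weeks. Tumors were harvested on Day 21, either 3h after the last dose (immunoblot) or at endpoint (IHC). For in situ staining, apoptotic cells were identified by cleaved caspase-3. Tumor lysates (three mice per group) were immunoblotted for PARP, cleaved caspase-3 and GAPDH, using HRP-conjugated secondary antibodies and ECL detection.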

[8] = system: proteasome; conditions: rats, single dose 0.15 mg/kg; ref Chauhan, et al 2005; cited from earlier work
[9] = system: CHOP/GADD153, phospho-eIF2α, Bip, Hsp70 in xenografted MM.1S tumors; experiment: Immunoblot of ER stress proteins in tumor lysates; type: in vivo, CB-17 SCID mice; conditions: tumors harvested 3h after last dose (Day 21)
[10] = system: proteasome; conditions: ref Chauhan, et al 2005; cited from earlier work
[11] = tumors, single dose 0.15 mg/kg i.v.

Compound: C[C@@]12OC(=O)[C@]1([C@@H](O)[C@@H]1C=CCCC1)NC(=O)[C@@H]2CCCl [NPI-0052, marizomib]
- inhibition at 0.15 mg/kg [1]: 60%
- time to onset of inhibition of all three proteasome activities ([2]; PWB, liver, spleen, lung, kidney, single dose 0.15 mg/kg i.v.): ≤ 10 min
- time for proteasome activities to return to baseline ([2]; all tissues examined except PWB and tumors, single dose): ≤ 24 h
- inhibition of proteasome activity in brain ([2]; brain tissue, any time point after single or three doses, 0.15 mg/kg i.v., 0.15 mg/kg): does not inhibit; also recorded: no significant inhibition
- time for recovery of all three proteasome activities ([2]; liver, kidney, lung, spleen, after three doses): ≤ 24 h
- inhibition of all three proteasome activities in most tissues ([2]; most tissues, without significant toxicity): greater than 70%
- duration of proteasome inhibition ([2]; other organs (lung, liver, spleen, kidney)): < 24 h
- inhibition of all three proteasome activities in tumor ([2]; 24h post single dose): 25-60%
- inhibition of all three proteasome activities in tumor ([2]; 24h post third dose): 70-80%
- duration of proteasome inhibition ([2]; tumors and PWB): > 24 h
- inhibition of all three proteasome activities ([2]; tumors, PWB and other tissues except brain, within 10 mins following the third dose, 0.15 mg/kg i.v.): 65-90%
- time of maximal inhibition of proteasome activities in tumors [2, 11]: 24 h
- time to onset of inhibition of proteasome activities in tumors [2, 11]: ≤ 1 h
- toxicity (body weight, overall appearance) [3]: not associated with any toxicity
- day on which anti-MM activity (delay in tumor growth) was first evident [4]: 7 days and 5 to 7 days
- tumor growth relative to vehicle-treated control [4]: significantly decreased tumor growth
- Factor VIII-positive cells in tumor sections [5]: dramatically decreased
- inhibition of CT-L proteasome activity at MTD doses [6]: Complete inhibition
- neuropathy or myelosuppression at MTD doses [6]: without evidence of neuropathy or myelosuppression
- PARP cleavage in tumor lysates ([7]; tumors harvested 3h after last treatment (Day 21)): robust cleavage
- caspase-3 positive cells in tumor sections ([7]; tumors harvested day 21, vs untreated control mice): increased numbers of caspase-3 positive cells
- time for recovery of proteasome inhibition in PWB [8]: ≤ 7 days
- endoplasmic stress-response proteins in tumor lysates [9]: upregulation of CHOP/GADD153, phospho-eIF2α, Bip, and Hsp70

Compound: CC(C)C[C@H](NC(=O)[C@H](Cc1ccccc1)NC(=O)c1cnccn1)B(O)O [bortezomib]
- time for recovery of proteasome activity in blood [10]: ≥ 48 h

Reference: paper PMC4427841 (British journal of haematology, 2010)
